Source: ChEMBL document CHEMBL4373711, “Development of 3,5-Dinitrophenyl-Containing 1,2,4-Triazoles and Their Trifluoromethyl Analogues as Highly Efficient Antitubercular Agents Inhibiting Decaprenylphosphoryl-β-d-ribofuranose 2'-Oxidase” (J Med Chem, 2019)
≈ marks a conversion by molar mass, not a printed value. Calls of active or inactive are those of the source. The rule behind the calls is not given here.

Legend:
Mycobacterium avium = experiment: Antimycobacterial activity against Mycobacterium avium CNCTC My 330/88 after 21 days; type: functional; conditions: CNCTC My 330/88, 504 h
Summary of the method: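 M. avium was tested by microdilution in Šula's semisynthetic medium, with compounds dissolved in DMSO and serially diluted from 1000 down to 1. Inoculum was a 1.0 McFarland suspension diluted 10-5. Plates were incubated at 37 °C and read at 14 and 21 days. […] Isoniazid and rifampicin served as standards.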

[1] = target: T1, Decaprenylphosphoryl-beta-D-ribose oxidase (Mycobacterium smegmatis (strain ATCC 700084 / mc(2)155)) (UniProt A0R607); experiment: Inhibition of DprE1 in Mycolicibacterium smegmatis MC2 155 lysate assessed as reduction in epimerization of P[14C]RPP to DP[14C]A at 700 uM measured after 1.5 hrs in presence of NADH by TLC-based autoradiography; type: subcellular
T1 sequence (whole entry): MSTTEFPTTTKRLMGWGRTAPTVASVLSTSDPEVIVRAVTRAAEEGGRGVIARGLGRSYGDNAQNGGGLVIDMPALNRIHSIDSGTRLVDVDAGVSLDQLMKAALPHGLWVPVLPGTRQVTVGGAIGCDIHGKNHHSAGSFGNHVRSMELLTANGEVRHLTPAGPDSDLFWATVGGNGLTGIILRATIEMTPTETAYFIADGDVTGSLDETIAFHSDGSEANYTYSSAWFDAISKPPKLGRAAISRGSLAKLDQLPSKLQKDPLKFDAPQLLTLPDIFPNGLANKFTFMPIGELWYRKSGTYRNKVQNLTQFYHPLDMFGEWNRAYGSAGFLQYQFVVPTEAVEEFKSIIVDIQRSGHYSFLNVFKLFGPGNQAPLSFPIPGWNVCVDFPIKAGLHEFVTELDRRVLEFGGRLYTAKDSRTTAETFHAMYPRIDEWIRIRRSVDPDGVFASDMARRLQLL
Summary of the method: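 Cell-free DPA synthesis used a membrane/cell-envelope fraction (430 µg), spun at 100 000 × g, from sonicated M. smegmatis mc2155. The fraction was incubated 1.5 h with 15,000 dpm P[14C]RPP and NADH. BTZ was used at 70 µM and test compounds at 700 µM final, both added from DMSO stocks. Lipids were extracted, 25% was resolved by TLC, and autoradiography ran 8 days at -80 °C.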

Aspergillus fumigatus = experiment: Antifungal activity against Aspergillus fumigatus ATCC 204305 at highest concentration measured after 24 to 48 hrs by alamar blue dye based broth microdilution assay; type: functional, organism-based
Candida parapsilosis = experiment: Antifungal activity against Candida parapsilosis ATCC 22019 CCM 8260 at highest concentration measured after 24 to 48 hrs by alamar blue dye based broth microdilution assay; type: functional, organism-based
Escherichia coli = experiment: Antibacterial activity against Escherichia coli ATCC 25922 CCM 3954 at highest concentration measured after 24 to 48 hrs by alamar blue dye based broth microdilution assay; type: functional, organism-based
Enterococcus faecalis = experiment: Antibacterial activity against Enterococcus faecalis ATCC 29212 CCM 4224 at highest concentration measured after 24 to 48 hrs by alamar blue dye based broth microdilution assay; type: functional, organism-based
[2] = test system: Mycobacterium tuberculosis; experiment: Antimycobacterial activity against XDR Mycobacterium tuberculosis Praha 131 after 14 days; type: functional; conditions: Praha 131, 336 h
Summary of the method: (§1)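 M. tuberculosis strains (H37Rv and clinical MDR/XDR isolates) tested by microdilution in Šula's semisynthetic medium. Compounds were dissolved in DMSO and tested at 32 to 0.03 µM in twofold steps. Inoculum was a 1.0 McFarland suspension diluted 10-3. Plates were incubated at 37 °C and read at 14 and 21 days.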

Aspergillus flavus = experiment: Antifungal activity against Aspergillus flavus CCM 8363 at highest concentration measured after 24 to 48 hrs by alamar blue dye based broth microdilution assay; type: functional, organism-based
[3] = test system: Mycobacterium tuberculosis; experiment: Antimycobacterial activity against Mycobacterium tuberculosis H37Rv CNCTC My 331/88 after 14 days; type: functional; conditions: H37Rv CNCTC My 331/88, 336 h; summary of the method: as §1
Mycobacterium kansasii [4] = experiment: Antimycobacterial activity against Mycobacterium kansasii CNCTC My 235/80 after 21 days; type: functional; conditions: CNCTC My 235/80, 504 h
Summary of the method: (§2)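 Microdilution in Šula's semisynthetic medium; compounds in DMSO at 32–0.03 µM. Inoculum from 1.0 McFarland suspension diluted 10-4. […] Isoniazid and rifampicin as reference drugs.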

Mycobacterium kansasii [5] = experiment: Antimycobacterial activity against Mycobacterium kansasii CNCTC My 235/80 after 7 days; type: functional; conditions: CNCTC My 235/80, 168 h; summary of the method: as §2
[6] = target: T2, Decaprenylphosphoryl-beta-D-ribose oxidase (Mycobacterium tuberculosis (strain ATCC 25618 / H37Rv)) (UniProt P9WJF1); experiment: Inhibition of DprE1 in Mycobacterium tuberculosis H37Rv assessed as accumulation of trehalose dimycolates at 10 times MIC measured after 24 hrs in presence of [14C]-acetate by TLC-based autoradiography
T2 sequence (whole entry): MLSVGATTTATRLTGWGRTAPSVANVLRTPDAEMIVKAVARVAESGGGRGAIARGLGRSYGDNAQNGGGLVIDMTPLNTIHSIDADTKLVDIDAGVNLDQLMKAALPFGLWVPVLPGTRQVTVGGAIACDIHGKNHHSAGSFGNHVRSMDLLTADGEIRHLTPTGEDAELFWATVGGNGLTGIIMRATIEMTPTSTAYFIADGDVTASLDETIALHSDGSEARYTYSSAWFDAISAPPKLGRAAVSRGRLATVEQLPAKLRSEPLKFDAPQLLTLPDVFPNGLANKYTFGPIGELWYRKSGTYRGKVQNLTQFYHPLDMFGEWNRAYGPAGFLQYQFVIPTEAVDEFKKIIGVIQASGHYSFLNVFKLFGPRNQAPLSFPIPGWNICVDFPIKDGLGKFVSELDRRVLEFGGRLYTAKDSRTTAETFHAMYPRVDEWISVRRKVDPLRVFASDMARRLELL
Summary of the method: (§3)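 M. tuberculosis H37Rv cultures were exposed to compound at final 10× or 100× MIC, or to DMSO, together with [14C]-acetate at 1 µCi/ml final. After 24 h, lipids were extracted in CHCl3/CH3OH (2:1) for 2 h at 65 °C and given two Folch washes. Extracts were run on TLC in CHCl3/CH3OH/H2O (20:4:0.5), then autoradiographed for 7 days at -80 °C.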

Staphylococcus aureus = experiment: Antibacterial activity against Staphylococcus aureus subsp. aureus ATCC 29213 CCM 4223 at highest concentration measured after 24 to 48 hrs by alamar blue dye based broth microdilution assay; type: functional, organism-based
[7] = test system: Mycobacterium tuberculosis; experiment: Antimycobacterial activity against Mycobacterium tuberculosis H37Rv CNCTC My 331/88 after 21 days; type: functional; conditions: H37Rv CNCTC My 331/88, 504 h; summary of the method: as §1
Klebsiella pneumoniae = experiment: Antibacterial activity against Klebsiella pneumoniae at highest concentration measured after 24 to 48 hrs by alamar blue dye based broth microdilution assay; type: functional, organism-based
Pseudomonas aeruginosa = experiment: Antibacterial activity against Pseudomonas aeruginosa ATCC 27853 CCM 3955 at highest concentration measured after 24 to 48 hrs by alamar blue dye based broth microdilution assay; type: functional, organism-based
[8] = target: T2, Decaprenylphosphoryl-beta-D-ribose oxidase (Mycobacterium tuberculosis (strain ATCC 25618 / H37Rv)); experiment: Inhibition of DprE1 in Mycobacterium tuberculosis H37Rv assessed as accumulation of trehalose monomycolates at 10 times MIC measured after 24 hrs in presence of [14C]-acetate by TLC-based autoradiography; summary of the method: as §3

| Compound | MIC99 (Mycobacterium avium) [µM] | DprE1 inhibition (active/not active) [1] | Activity (Aspergillus fumigatus) | Activity (Candida parapsilosis) | Activity (Escherichia coli) | Activity (Enterococcus faecalis) | MIC99 [2] [µM] | Activity (Aspergillus flavus) | MIC99 [3] [µM] | MIC99 (Mycobacterium kansasii [4]) [µM] | MIC99 (Mycobacterium kansasii [5]) [µM] | inhibition [6] | Activity (Staphylococcus aureus) | MIC99 [7] [µM] | Activity (Klebsiella pneumoniae) | Activity (Pseudomonas aeruginosa) | inhibition [8] |
| --- | --- | --- | --- | --- | --- | --- | --- | --- | --- | --- | --- | --- | --- | --- | --- | --- | --- |
| O=[N+]([O-])c1cc(-c2nnc(SCc3ccccc3)n2Cc2ccccc2)cc(C(F)(F)F)c1 | 250 (≈ 118 µg/mL) | Active | inactive | inactive | inactive | inactive | 0.06 (≈ 0.0282 µg/mL) | inactive | 0.03 (≈ 0.0141 µg/mL) | 0.03 (≈ 0.0141 µg/mL) | 0.03 (≈ 0.0141 µg/mL) | Active | inactive | 0.03 (≈ 0.0141 µg/mL) | inactive | inactive | Active |
| COc1ccc(CSc2nnc(-c3cc([N+](=O)[O-])cc(C(F)(F)F)c3)n2Cc2ccccc2)cc1 | 250 (≈ 125 µg/mL) | Active | inactive | inactive | inactive | inactive | 0.5 (≈ 0.25 µg/mL) | inactive | 0.5 (≈ 0.25 µg/mL) | 0.5 (≈ 0.25 µg/mL) | 0.5 (≈ 0.25 µg/mL) | Active | inactive | 0.5 (≈ 0.25 µg/mL) | inactive | inactive | Active |
| COc1ccc(Cn2c(SCc3cc([N+](=O)[O-])cc([N+](=O)[O-])c3)nnc2-c2ccccc2)cc1 | 250 (≈ 119 µg/mL) | inactive | inactive | inactive | inactive | inactive | 2 (≈ 0.955 µg/mL) | inactive | 1 (≈ 0.478 µg/mL) | 2 (≈ 0.955 µg/mL) | 1 (≈ 0.478 µg/mL) | inactive | inactive | 2 (≈ 0.955 µg/mL) | inactive | inactive | inactive |
| O=[N+]([O-])c1cc(-c2nnc(SCc3ccccc3)n2Cc2ccccc2)cc([N+](=O)[O-])c1 | 125 (≈ 55.9 µg/mL) | Active | inactive | inactive | inactive | inactive | 0.03 (≈ 0.0134 µg/mL) | inactive | 0.03 (≈ 0.0134 µg/mL) | 0.03 (≈ 0.0134 µg/mL) | 0.03 (≈ 0.0134 µg/mL) | inactive | inactive | 0.03 (≈ 0.0134 µg/mL) | inactive | inactive | inactive |
| COc1ccc(CSc2nnc(-c3cc([N+](=O)[O-])cc([N+](=O)[O-])c3)n2Cc2ccccc2)cc1 | 62 (≈ 29.6 µg/mL) | Active | inactive | inactive | inactive | inactive | 0.03 (≈ 0.0143 µg/mL) | inactive | 0.03 (≈ 0.0143 µg/mL) | 0.03 (≈ 0.0143 µg/mL) | 0.03 (≈ 0.0143 µg/mL) | inactive | inactive | 0.03 (≈ 0.0143 µg/mL) | inactive | inactive | inactive |
| CCCCCCn1c(SCc2cc([N+](=O)[O-])cc([N+](=O)[O-])c2)nnc1-c1ccccc1 | 250 (≈ 110 µg/mL) | inactive | inactive | inactive | inactive | inactive | 2 (≈ 0.883 µg/mL) | inactive | 1 (≈ 0.442 µg/mL) | 2 (≈ 0.883 µg/mL) | 1 (≈ 0.442 µg/mL) | inactive | inactive | 2 (≈ 0.883 µg/mL) | inactive | inactive | inactive |
